ChEMBL document CHEMBL1123939, “Evaluation of isomeric 4-(chlorohydroxyphenyl)-1,2,3,4-tetrahydroisoquinolines as dopamine D-1 antagonists” (J Med Chem, 1987)
Calls of active or inactive are those of the source. The rule behind the calls is not given here.

Columns and labels:
Format in all cases: protein assay
[1] = target: T1, Adenylate cyclase (Rattus norvegicus) (UniProt D4A3N4+P26770+Q04400+P26769+Q03343+P40146+Q8CFM9+P21932); test: Inhibition of dopamine sensitive adenylate cyclase at 100 uM; No inhibition
[2] = target: T1, Adenylate cyclase (Rattus norvegicus); test: Inhibition of dopamine sensitive adenylate cyclase at 1 uM; […]
[3] = target: T1, Adenylate cyclase (Rattus norvegicus); test: Inhibition of dopamine sensitive adenylate cyclase at 10 uM; No inhibition
[4] = target: T1, Adenylate cyclase (Rattus norvegicus); test: Inhibition of dopamine sensitive adenylate cyclase at 0.01 uM
Outline: (§1)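 Rat retinas homogenized in 150 vol/wt 2.0 mM Tris-HCl pH 7.4 with 2 mM EDTA. Incubated 20 min, 30 °C. Stopped with SDS/ATP/cyclic AMP containing [3H]cyclic AMP, then heated 85 °C, 2 min.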

[5] = target: T1, Adenylate cyclase (Rattus norvegicus); test: Inhibition of dopamine sensitive adenylate cyclase at 1 uM; outline: as §1
[6] = target: T1, Adenylate cyclase (Rattus norvegicus); test: Inhibition of dopamine sensitive adenylate cyclase at 0.1 uM; outline: as §1
[7] = target: T1, Adenylate cyclase (Rattus norvegicus); test: Inhibition of dopamine sensitive adenylate cyclase at 10 uM
[8] = target: T1, Adenylate cyclase (Rattus norvegicus); test: Inhibition of dopamine sensitive adenylate cyclase at 100 uM
[9] = target: T1, Adenylate cyclase (Rattus norvegicus); test: Inhibition of dopamine sensitive adenylate cyclase at 30 uM

What does the source list for `Oc1ccc(C2CNCc3ccccc32)cc1Cl` (stereo unspecified)?
inhibition [1]: inactive; inhibition [2]: inactive; inhibition [3]: inactive

Which inhibition [4] does the source give for `CN1CCc2cc(Cl)c(O)cc2[C@@H](c2ccccc2)C1` here?
Its inhibition is 23.2%.

And the inhibition [5]?
Its inhibition is 74.3%.

And the inhibition [6]?
The inhibition was 59.9%.

Which results are given for `Oc1cc(C2CNCc3ccccc32)ccc1Cl` (stereo unspecified)?
inhibition [7]: 8.9%; inhibition [8]: 26.3%; inhibition [2]: inactive

With `CN1Cc2ccccc2C(c2ccc(Cl)c(O)c2)C1` (stereo unspecified) as the molecule, how does the inhibition [9] read?
Its inhibition is 45.1%.

What about the inhibition [7] of the same molecule?
Its inhibition is 21%.

And the inhibition [8]?
The inhibition was 57.9%.

What about the inhibition [2] of the same molecule?
The inhibition was “inactive”.

With `Oc1cccc(C2CNCc3ccccc32)c1` (stereo unspecified) as the molecule, how does the inhibition [7] read?
Its inhibition is 8.8%.

What about the inhibition [8] of the same molecule?
Its inhibition is 22.9%.

And the inhibition [2]?
Its inhibition is “inactive”.
